Results reported in ChEMBL document CHEMBL1147842, “Novel 1,4-benzodiazepine derivatives with antiproliferative properties on tumor cell lines” (Bioorg Med Chem Lett, 2007).
The source made the active and inactive calls. No cut-off for these calls is given here.

What was measured:
Assay type in all cases: functional, cell-based
[1] = (§1) Antiproliferative activity against v-Src transformed mouse NIH 3T3 fibroblast after 72 hrs; conditions: NIH3T3, 72 h
How it was run: (§2)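 NIH 3T3/v-Src fibroblasts seeded at 10⁵/well, left overnight at 37°C in 5% CO₂. Compound exposure 0–150 μM for 72 h. Cells then washed in PBS, trypsinised and counted in a particle counter. Means of at least two independent experiments run in duplicate. IC₅₀ taken from a sigmoidal dose-response fit.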

[2] = test system: A2058; assay: Cytotoxicity against human A2058 cells after 72 hrs by WST-1 colorimetric test; conditions: for IC50: A2058, 72 h
How it was run: (§3)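 WST-1 colorimetric readout, based on cleavage by mitochondrial dehydrogenases. A2058 (4000 cells/well) or HeLa (3000 cells/well) left overnight at 37°C in 5% CO₂, then exposed to compounds at 0–150 μM for 72 h. WST-1 added for 2 h, absorbance at 450 nm read against a background control. Means of at least two independent experiments in triplicate.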

[3] = test system: HeLa; assay: Cytotoxicity against human HeLa cells after 72 hrs by WST-1 colorimetric test; how it was run: as §3
[4] = test system: NIH3T3; assay: as §1; how it was run: as §2
[5] = test system: NIH3T3; assay: Antiproliferative activity against v-Src transformed mouse NIH 3T3 fibroblast at 150 uM after 72 hrs; how it was run: as §2

SMILES | IC50 [1] [µM] | IC50 [2] [µM] | IC50 [3] [µM] | Activity [4] | Activity [2] | Activity [3] | Activity [5]
C[C@@H]1N=C(c2ccccc2)c2ccccc2N(Cc2ccc(OP(=O)(O)O)cc2)C1=O | 36.6 | 28.9 | 21.3 |  |  |  | 
NCCCC[C@@H]1N=C(c2ccccc2)c2ccccc2N(Cc2ccc(CP(=O)(O)O)cc2)C1=O |  |  |  | inactive | inactive | inactive | 
C[C@@H]1N=C(c2ccccc2)c2ccccc2N(Cc2ccc(CP(=O)(O)O)cc2)C1=O |  |  |  | inactive | inactive | inactive | 
C[C@@H]1N=C(c2ccccc2)c2ccccc2NC1=O |  |  |  |  | inactive | inactive | inactive
C[C@@H]1N=C(c2ccccc2)c2ccccc2N(Cc2ccc(O)cc2)C1=O | 38.6 | 27.2 | 29.3 |  |  |  | 
NCCCC[C@@H]1N=C(c2ccccc2)c2ccccc2N(Cc2ccc(OP(=O)(O)O)cc2)C1=O | ≥ 80 | 33.8 | ≥ 80 |  |  |  | 
CN1C(=O)CN=C(c2ccc(Cl)cc2)c2cc(Cl)ccc21 [RO-54864] | 31.9 | ≥ 100 | ≥ 100 |  |  |  | 
C[C@@H]1N=C(c2ccccc2)c2ccccc2N(Cc2ccc(OP(=O)(O)OCc3ccccc3)cc2)C1=O | 49.5 | 61.5 | 40.5 |  |  |  | 
